Key:
[1] = tested on: Human immunodeficiency virus 1; assay: Antiviral activity against wild type HIV1; format: functional, organism-based
[2] = tested on: Human immunodeficiency virus 1; assay: Antiviral activity against wild type HIV1 NL4-3 infected in human TZM-bl cells after 48 hrs by luciferase reporter gene assay; format: functional, organism-based; settings: Human immunodeficiency virus 1, NL4-3, TZM-bl
How it was run: (§1)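 Single-round infection of TZM-bl cells (NL4-3 or RTMDR1 strain), with luciferase reporter read-out. Virus at 200 TCID50 was mixed with eight four-fold serial dilutions of sample in growth medium, then incubated 48 h. Luciferase was read by luminometer. EC50 is the concentration giving a 50% drop in RLU versus virus control after background subtraction. Values are means of at least three independent experiments.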

[3] = tested on: Human immunodeficiency virus 1; assay: Antiviral activity against drug-resistance HIV1; format: functional, organism-based
[4] = Selectivity index, ratio of CC50 for human TZM-bl cells to EC50 for drug-resistance HIV1 RTMDR1 infected in human TZM-bl cells; format: toxicity, cell-based; settings: read-out: Ratio CC50/EC50
How it was run: (§2)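 Selectivity index is CC50 ÷ EC50. CC50 came from the CytoTox-Glo cytotoxicity kit run per the maker's protocol in TZM-bl cells. EC50 came from the 48 h single-round TZM-bl luciferase infection assay (200 TCID50 virus, eight four-fold dilutions) against the NL4-3 or RTMDR1 strain. Values are averaged from at least three independent experiments.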

[5] = Selectivity index, ratio of CC50 for human TZM-bl cells to EC50 for wild type HIV1 NL4-3 infected in human TZM-bl cells; format: toxicity, cell-based; settings: read-out: Ratio CC50/EC50; how it was run: as §2
[6] = Cytotoxicity against human TZM-bl cells by CytoTox-Glo assay; format: cell-based
[7] = tested on: Human immunodeficiency virus 1; assay: Antiviral activity against drug-resistance HIV1 RTMDR1 infected in human TZM-bl cells after 48 hrs by luciferase reporter gene assay; format: functional, organism-based; settings: Human immunodeficiency virus 1, RTMDR1, TZM-bl; how it was run: as §1
[8] = tested on: Human immunodeficiency virus 1; assay: Ratio of 2-EDCP EC50 to compound EC50 for wild type HIV1 NL4-3 infected in human TZM-bl cells; format: functional

| Compound | EC50 [1] [nM] | EC50 [2] [nM] | EC50 [3] [nM] | selectivity ratio [4] | selectivity ratio [5] | CC50 [6] [nM] | EC50 [7] [nM] | Ratio EC50 [8] |
| --- | --- | --- | --- | --- | --- | --- | --- | --- |
| CCc1cc(=O)c2ccc3c(c2o1)[C@@H](OC(=O)C12CCC(C)(C(=O)O1)C2(C)C)[C@@H](OC(=O)C12CCC(C)(C(=O)O1)C2(C)C)C(C)(C)O3 (stereo partly drawn) | 70 | 89 | 110 | 110 | 136 | 12100 | 110 | – |
| COc1cc2c(c3oc4ccc(Br)cc4c(=O)c13)[C@@H](OC(=O)C13CCC(C)(C(=O)O1)C3(C)C)[C@@H](OC(=O)C13CCC(C)(C(=O)O1)C3(C)C)C(C)(C)O2 (stereo partly drawn) | – | 1470 | – | – | 6.83 | 9230 | – | – |
| Cc1cc(=O)c2c(C)cc3c(c2o1)[C@@H](OC(=O)C12CCC(C)(C(=O)O1)C2(C)C)[C@@H](OC(=O)C12CCC(C)(C(=O)O1)C2(C)C)C(C)(C)O3 (stereo partly drawn) | 36 | – | 490 | – | – | – | – | – |
| COc1cc2c(c3oc4c(F)cccc4c(=O)c13)[C@@H](OC(=O)C13CCC(C)(C(=O)O1)C3(C)C)[C@@H](OC(=O)C13CCC(C)(C(=O)O1)C3(C)C)C(C)(C)O2 (stereo partly drawn) | – | 230 | – | – | 33.9 | 7800 | – | – |
| COc1cc2c(c3oc4cc(C)ccc4c(=O)c13)[C@@H](OC(=O)C13CCC(C)(C(=O)O1)C3(C)C)[C@@H](OC(=O)C13CCC(C)(C(=O)O1)C3(C)C)C(C)(C)O2 (stereo partly drawn) | – | 95 | – | > 38.6 | > 147 | > 14000 | 363 | – |
| COc1cc2c(c3oc4ccc(CBr)cc4c(=O)c13)[C@@H](OC(=O)C13CCC(C)(C(=O)O1)C3(C)C)[C@@H](OC(=O)C13CCC(C)(C(=O)O1)C3(C)C)C(C)(C)O2 (stereo partly drawn) | – | 4530 | – | – | > 5.55 | > 25200 | – | – |
| COc1cc2c(c3oc4cccc(F)c4c(=O)c13)[C@@H](OC(=O)C13CCC(C)(C(=O)O1)C3(C)C)[C@@H](OC(=O)C13CCC(C)(C(=O)O1)C3(C)C)C(C)(C)O2 (stereo partly drawn) | – | 62 | – | > 214 | > 224 | > 13900 | 65 | – |
| COc1cccc2oc3c4c(cc(OC)c3c(=O)c12)OC(C)(C)[C@H](OC(=O)C12CCC(C)(C(=O)O1)C2(C)C)[C@@H]4OC(=O)C12CCC(C)(C(=O)O1)C2(C)C (stereo partly drawn) | – | 1700 | – | – | 6.83 | 11600 | – | – |
| COc1cc2c(c3oc4ccccc4/c(=N\O)c13)[C@@H](OC(=O)C13CCC(C)(C(=O)O1)C3(C)C)[C@@H](OC(=O)C13CCC(C)(C(=O)O1)C3(C)C)C(C)(C)O2 (stereo partly drawn) | – | 120 | – | – | > 118 | > 13900 | – | – |
| COc1ccc2c(=O)c3c(OC)cc4c(c3oc2c1)[C@@H](OC(=O)C12CCC(C)(C(=O)O1)C2(C)C)[C@@H](OC(=O)C12CCC(C)(C(=O)O1)C2(C)C)C(C)(C)O4 (stereo partly drawn) | – | 362 | – | – | > 37.8 | > 13700 | – | – |
| COc1cc2c(c3oc4ccc(C#N)cc4c(=O)c13)[C@@H](OC(=O)C13CCC(C)(C(=O)O1)C3(C)C)[C@@H](OC(=O)C13CCC(C)(C(=O)O1)C3(C)C)C(C)(C)O2 (stereo partly drawn) | – | 290 | – | – | > 47.8 | > 13800 | – | – |
| COc1cc2c(c3oc4ccc(F)cc4c(=O)c13)[C@@H](OC(=O)C13CCC(C)(C(=O)O1)C3(C)C)[C@@H](OC(=O)C13CCC(C)(C(=O)O1)C3(C)C)C(C)(C)O2 (stereo partly drawn) | – | 100 | – | 162 | 260 | 26000 | 160 | – |
| COc1cc2c(c3oc4cccc(O)c4c(=O)c13)[C@@H](OC(=O)C13CCC(C)(C(=O)O1)C3(C)C)[C@@H](OC(=O)C13CCC(C)(C(=O)O1)C3(C)C)C(C)(C)O2 (stereo partly drawn) | – | 330 | – | – | 24.5 | 8100 | – | – |
| COc1cc2c(c3oc4c(C)cccc4c(=O)c13)[C@@H](OC(=O)C13CCC(C)(C(=O)O1)C3(C)C)[C@@H](OC(=O)C13CCC(C)(C(=O)O1)C3(C)C)C(C)(C)O2 (stereo partly drawn) | – | 1520 | – | – | 2.84 | 4320 | – | – |
| COc1cc(C)c2c(=O)c3c(OC)cc4c(c3oc2c1)[C@@H](OC(=O)C12CCC(C)(C(=O)O1)C2(C)C)[C@@H](OC(=O)C12CCC(C)(C(=O)O1)C2(C)C)C(C)(C)O4 (stereo partly drawn) | – | 140 | – | – | > 192 | > 26800 | – | – |
| COc1cc2c(c3oc4ccc(C)cc4c(=O)c13)[C@@H](OC(=O)C13CCC(C)(C(=O)O1)C3(C)C)[C@@H](OC(=O)C13CCC(C)(C(=O)O1)C3(C)C)C(C)(C)O2 (stereo partly drawn) | – | 65 | – | 141 | 175 | 11400 | 81 | – |
| COc1cc2c(c3oc4cc(C#N)ccc4c(=O)c13)[C@@H](OC(=O)C13CCC(C)(C(=O)O1)C3(C)C)[C@@H](OC(=O)C13CCC(C)(C(=O)O1)C3(C)C)C(C)(C)O2 (stereo partly drawn) | – | 200 | – | – | 45.4 | 9080 | – | – |
| COc1ccc2oc3c4c(cc(OC)c3c(=O)c2c1)OC(C)(C)[C@H](OC(=O)C12CCC(C)(C(=O)O1)C2(C)C)[C@@H]4OC(=O)C12CCC(C)(C(=O)O1)C2(C)C (stereo partly drawn) | – | 120 | – | 25.7 | 88.8 | 10800 | 420 | – |
| COc1cc2c(c3oc4cccc(C)c4c(=O)c13)[C@@H](OC(=O)C13CCC(C)(C(=O)O1)C3(C)C)[C@@H](OC(=O)C13CCC(C)(C(=O)O1)C3(C)C)C(C)(C)O2 (stereo partly drawn) | – | 150 | – | 31.4 | 77.3 | 11600 | 370 | – |
| CC1(C)Oc2ccc3c(=O)c4ccccc4oc3c2[C@@H](OC(=O)C23CCC(C)(C(=O)O2)C3(C)C)[C@H]1OC(=O)C12CCC(C)(C(=O)O1)C2(C)C (stereo partly drawn) | – | 308 | – | > 54.6 | > 96.8 | > 29800 | 546 | – |
| COc1cc2c(c3oc4ccccc4c(=O)c13)[C@@H](OC(=O)C13CCC(C)(C(=O)O1)C3(C)C)[C@@H](OC(=O)C13CCC(C)(C(=O)O1)C3(C)C)C(C)(C)O2 (stereo partly drawn) | – | 63 | – | > 193 | > 227 | > 14300 | 74 | 1.5 |
